Hits are enriched below; roughly 5.5% of the tested compounds scored in any of these assays.
HSV augment – HSV replication enhancement. HSV replication augmentation in cells, fold increase. maximum fold increase. 0.005% of 220,000 active; in the data active = maximum fold increase above about 1.5; inconclusive = no clear call, values can overlap the other calls; tested in PC3 cells
STAT1 blocker – inhibitors of IFN-gamma induced STAT1 signaling; NIH 3T3 STAT1-luciferase reporter, luminescence; inhibition, % at 5.5 µM; 0.35% of 200,000 active;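 active = inhibition above a set limit, the mean inhibition across all tested compounds plus 3 SD, cut at about 34% in these data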;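 also: 0% = IFN-gamma with DMSO and 100% = IFN-gamma with 300 µM nifuroxazide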
STAT3 activator – activators of IL-6 induced STAT3 signaling | AID 871 | activation (% of control), % at 5.6 µM | U3A cells, IL-6 STAT3-luciferase reporter, luminescence; 100% = signal with IL-6 EC80 alone | 0.91% of 190,000 active;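 active = activation above the screen-wide mean of compound activation plus 3 SD, cut at about 130% in these data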;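 also: 0% = background luminescence of wells with medium and substrate only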
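Test system: Human STAT1-deficient U3A cells with stable STAT3-luciferase reporter | Also added: Interleukin-6, 33 ng/mL | Timing: Compound pre-incubation 1 h before IL-6, then 6 h stimulation at 37 °C | Technique: Luciferase reporter luminescence | Read-out: Percent of IL-6-only median luminescence | Benchmarks: IL-6-only wells as 100% reference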
STAT3 inh – STAT3 signaling inhibition. U3A cells, IL-6 STAT3-luciferase reporter, luminescence; host cell line lacks STAT1. inhibition, % at 5.5 µM. 0.89% of 190,000 active. AID 862;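 active = inhibition above the mean inhibition across all screened compounds plus 3 SD, cut at about 44% in these data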;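 also: 0% = DMSO only wells and 100% = 100 µM nifuroxazide control wells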
STAT1 act – STAT1 signaling activation | NIH 3T3 STAT1-luciferase reporter, IFN-gamma, luminescence; 100% = IFN-gamma alone, no compound | activation (% of control), % at 5.5 µM | 2.6% of 200,000 active | AID 932;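 active = activation above the screen-wide mean activation plus 3 SD, cut at about 130% in these data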;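 also: raw ratio to IFN-gamma control signal so 100% means no change and 0% no light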
KCC2 mod – modulators of human KCC2 chloride dependent transport. 2.2% of 190,000 active. AID 1456. Q9H2X9. KCC2 cells, thallium flux FluoZin-2 fluorescence. B-score of Tl+ flux slope (higher = more flux/activation; lower = inhibition) at 10 µM;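 active = thallium flux slope and its plate-corrected score both differing from the plate sample mean at a set confidence after two filtering rounds, in either direction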;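 also: slope of fluorescence scaled to starting intensity during 10 to 20 s after thallium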
Target sequence (Q9H2X9 whole entry, looked up): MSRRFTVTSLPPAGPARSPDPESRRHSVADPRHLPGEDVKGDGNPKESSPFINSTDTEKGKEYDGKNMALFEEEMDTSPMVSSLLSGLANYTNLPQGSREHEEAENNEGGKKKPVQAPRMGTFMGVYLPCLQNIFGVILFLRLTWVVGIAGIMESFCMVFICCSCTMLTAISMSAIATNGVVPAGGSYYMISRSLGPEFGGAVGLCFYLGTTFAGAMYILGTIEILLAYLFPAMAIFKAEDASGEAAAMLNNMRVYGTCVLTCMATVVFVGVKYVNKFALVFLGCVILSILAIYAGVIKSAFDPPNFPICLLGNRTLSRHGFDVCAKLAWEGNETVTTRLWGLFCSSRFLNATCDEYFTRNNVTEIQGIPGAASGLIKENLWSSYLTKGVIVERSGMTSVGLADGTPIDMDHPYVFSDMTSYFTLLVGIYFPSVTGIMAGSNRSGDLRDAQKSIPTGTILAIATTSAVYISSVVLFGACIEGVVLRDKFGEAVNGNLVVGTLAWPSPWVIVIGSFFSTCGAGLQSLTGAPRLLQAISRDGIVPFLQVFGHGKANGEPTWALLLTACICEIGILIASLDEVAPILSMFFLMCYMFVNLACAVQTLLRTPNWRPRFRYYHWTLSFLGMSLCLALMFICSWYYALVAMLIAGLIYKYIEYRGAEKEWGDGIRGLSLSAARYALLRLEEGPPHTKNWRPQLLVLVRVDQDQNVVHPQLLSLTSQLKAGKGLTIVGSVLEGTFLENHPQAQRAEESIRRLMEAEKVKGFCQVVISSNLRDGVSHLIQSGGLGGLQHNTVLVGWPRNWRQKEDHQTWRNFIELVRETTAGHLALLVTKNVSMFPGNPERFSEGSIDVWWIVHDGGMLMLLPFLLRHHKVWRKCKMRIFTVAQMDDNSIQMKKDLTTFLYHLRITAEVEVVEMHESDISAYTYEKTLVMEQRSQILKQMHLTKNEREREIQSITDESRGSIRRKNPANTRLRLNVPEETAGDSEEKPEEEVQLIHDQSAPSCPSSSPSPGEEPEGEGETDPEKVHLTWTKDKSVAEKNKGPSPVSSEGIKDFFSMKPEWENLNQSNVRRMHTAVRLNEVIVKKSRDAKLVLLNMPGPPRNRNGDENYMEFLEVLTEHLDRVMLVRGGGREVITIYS
KCC2 secondary – confirmation of human KCC2 transport modulators. HEK293-KCC2, thallium flux, FluoZin2 fluorescence; stronger effect = higher value. shares compounds with KCC2 mod. 15% of 3,700 active. normalised thallium flux (F/F0 slope) at 10 µM. AID 1713;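 active = thallium flux slope above the same plate's solvent-only control mean plus 3 SD; inconclusive = the two replicate wells disagree; inactive = no significant difference from solvent-only control wells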
KCC2 bumet counter – thallium flux despite bumetanide block in KCC2 cells, secondary assay 3. shares compounds with KCC2 mod. HEK293-KCC2 + bumetanide/ouabain, thallium flux FluoZin2; stronger effect = higher value. normalized thallium flux at 10 µM. 49% of 3,700 active. AID 1714;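 active = thallium entry rate above the same plate's blocked-transporter control wells by more than 3 SD; inconclusive = the two repeat wells disagree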;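 also: raw slope of fluorescence over initial fluorescence between 10 and 20 s after thallium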
KCC2 sec2 – KCC2 (human) modulation, second secondary assay | HEK293-KCC2, thallium flux FluoZin2 fluorescence; actives lie on both sides; F/F0 rise rate, 10–20 s post-thallium | AID 1715 | normalized thallium flux at 10 µM | shares compounds with KCC2 mod | 23% of 3,700 active;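 active = thallium flux slope more than 3 SD above or below the plate's solvent-only control mean, mostly below; inconclusive = the two repeat wells disagreed; inactive = no significant shift from solvent-only controls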;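 also: raw slope with 0.1% DMSO as baseline and bumetanide as block control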
HEK counter1 – acts in parental HEK cells, KCC2 counter-screen. shares compounds with KCC2 mod. HEK293 parental cells, thallium flux FluoZin2, ouabain; baseline-ratio fluorescence slope, 10–20 s after thallium. thallium flux rate (normalised fluorescence) at 10 µM. 46% of 3,700 active. AID 1716;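 active = thallium flux rate significantly above the same plate's solvent-only control wells, beyond their mean plus 3 SD; inconclusive = the two replicate wells gave conflicting results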
KCC2 ouabain – modulates human KCC2 on retest with ouabain; HEK293-KCC2, thallium flux FluoZin2 fluorescence; bidirectional: low = inhibitor, high = activator; raw Tl+ flux slope (below DMSO = inhibition, above = activation) at 10 µM; shares compounds with KCC2 mod; AID 1717; 48% of 3,700 active;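 active = thallium flux slope beyond 3 SD from same-plate DMSO control mean in most replicates, usually higher, sometimes lower; inconclusive = repeat tests gave conflicting results; inactive = no significant difference from controls in most replicates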;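 also: slope of initial-normalized fluorescence between seconds 10 and 20 after thallium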
HEK counter2 – counter-screen for KCC2 modulators: effect in parental HEK293 cells. thallium flux slope at 10 µM. AID 1718. 33% of 3,700 active. shares compounds with KCC2 mod. thallium flux FluoZin-2 fluorescence slope;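 active = thallium flux slope above the same plate's solvent-control mean plus 3 SD in both duplicate wells; inconclusive = duplicate wells that disagreed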;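 also: run without ouabain in cells lacking the KCC2 cotransporter; slope of fluorescence scaled to its starting value between 10 and 20 s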
An asterisk follows results filed as active; i = inactive; ? = inconclusive; nt = not tested or not shown.

SMILES	HSV augment	STAT1 blocker	STAT3 activator	STAT3 inh	STAT1 act	KCC2 mod	KCC2 secondary	KCC2 bumet counter	KCC2 sec2	HEK counter1	KCC2 ouabain	HEK counter2
c1ccc(N2CCN(c3ccccc3)C2c2cccs2)cc1	i	-29	93	11	127	-5.5*	0.0091	0.0052	0.029	0.0076	0.022	0.011
COc1ccc(CN2CN=C(Nc3nc4ccccc4s3)NC2)cc1	i	4	107	-8	96	-5.4*	0.0057	0.0047	0.029	0.0074	0.019	0.011
Cn1cnc([N+](=O)[O-])c1NCc1ccccc1	i	nt	nt	nt	nt	-4*	0.0059	0.0048	0.024*	0.0078	?	0.01
O=C(OCCCc1ccncc1)c1ccc(S(=O)(=O)N2CCOCC2)cc1	i	0	94	12	100	nt	0.0095	0.018*	0.034	0.011*	0.022	0.011*
COC(=O)c1cc(NC(=O)c2c(Cl)cnn2C)cc(C(=O)OC)c1	i	4	86	16	96	0.32	nt	nt	nt	nt	nt	nt
CCOC(=O)CNC(=O)CSc1nc2sc(C)c(C)c2c(=O)n1C	i	-1	99	9	101	nt	0.0064	0.019*	0.037	0.017*	0.027*	0.021*
O=C(Cn1nc(-c2ccccc2F)ccc1=O)NCc1ccc2c(c1)OCO2	i	3	99	9	98	-3.9*	?	0.0051	?	0.0077	0.014	0.01
COC(=O)C(C)(C(=O)OC)c1ccccc1[N+](=O)[O-]	i	4	99	2	97	0.76	nt	nt	nt	nt	nt	nt
COc1ccc(S(=O)(=O)N(C)CC(=O)O)c2ccccc12	i	-5	107	-4	104	3*	0.0066	0.0048	0.029	0.008	0.018	0.011
CCOC(=O)c1[nH]c(=O)[nH]c1CN(Cc1ccco1)Cc1[nH]c(=O)[nH]c1C(=O)OCC	i	-8	110	1	107	0.35	nt	nt	nt	nt	nt	nt
CN(C(=O)c1cccc(C#N)c1)c1nnc(-c2cnccn2)s1	i	-8	89	14	107	nt	0.011	0.0064	0.031	0.0075	0.023	?
O=C(CSc1nnc(-c2ccc(O)cc2)n1Cc1ccco1)N1CCc2ccccc2C1	i	-2	98	13	102	-3.7*	0.0071	0.004	0.023*	0.0069	0.013*	0.0099
O=C(N/N=C/c1ccc([N+](=O)[O-])s1)c1ccccc1	i	26	69	43	75	6.4*	0.011	0.017*	0.035	?	0.028*	?
Cc1cccc(Oc2ncnc3oc(-c4ccccc4)cc23)c1C	i	-2	97	9	102	nt	nt	nt	nt	nt	nt	nt
Cc1ccc(C)c(C(=O)CSc2nnc(C)s2)c1	i	-10	81	29	110	0.033	nt	nt	nt	nt	nt	nt
COc1ccccc1N=Cc1nc(-c2ccccc2)oc1OC(C)=O	i	8	122	-21	92	-1.1	nt	nt	nt	nt	nt	nt
CC(C)(C)NC(=O)NC(=O)COC(=O)CNS(=O)(=O)/C=C/c1ccccc1	i	-6	102	0	105	0.069	nt	nt	nt	nt	nt	nt
CCCC(=O)OCC(=O)Nc1ccc2c(c1)OCO2	i	-4	101	7	102	-0.011	nt	nt	nt	nt	nt	nt
Clc1ccc2oc3c(Cl)ncnc3c2c1	i	0	118	-26	100	-1.7	nt	nt	nt	nt	nt	nt
COc1cc(/C=N/Nc2nc3ccccc3s2)ccc1OC(=O)c1ccccc1F	i	-4	119	-27	106	-0.05	nt	nt	nt	nt	nt	nt
O=C1NC2(CCCCC2)C(=O)N1/N=C/c1ccc(O)cc1O	i	-1	102	-6	101	-0.18	nt	nt	nt	nt	nt	nt
O=C(O)CC/C(=N/NC(=O)c1cn(-c2ccccc2)nc1-c1ccccc1)C(=O)O	i	3	95	8	97	0.24	nt	nt	nt	nt	nt	nt
C=CCNc1oc(Cc2cccc3ccccc23)nc1C#N	i	4	98	8	96	-4.6*	0.006	0.0048	0.023*	0.0069	?	0.0096
O=C1CCCc2ccccc2N1	i	8	97	14	92	2.2	nt	nt	nt	nt	nt	nt
COc1ccc(/C=C/C(=O)NC(=S)N2CCSCC2)cc1	i	-10	93	14	109	8.7*	0.018	0.034*	0.035	0.016*	0.025*	0.017*
SMILES	HSV augment	STAT1 blocker	STAT3 activator	STAT3 inh	STAT1 act	KCC2 mod	KCC2 secondary	KCC2 bumet counter	KCC2 sec2	HEK counter1	KCC2 ouabain	HEK counter2
CCOC(=O)c1c(NCc2ccccc2)n[nH]c1C	i	2	119	-23	98	-0.78	nt	nt	nt	nt	nt	nt
C/C(=N/NC(N)=S)c1ccc(Br)s1	i	-14	78	28	112	19*	0.011	0.032*	0.031	0.014*	0.027	?
Cc1ccccc1NC(=S)N/N=C/C(C)c1ccccc1 (centres undefined)	i	-2	103	-2	101	14*	0.0051	0.027*	0.032	0.015*	?	0.018*
O=C(Nc1ccc(F)c([N+](=O)[O-])c1)c1ccc2c(c1)OCCO2	i	-7	86	22	105	0.81	nt	nt	nt	nt	nt	nt
O=C(N/N=C1/CCc2ccccc21)C1CC1	i	-14	114	-11	113	-0.019	nt	nt	nt	nt	nt	nt
N#Cc1ccccc1Sc1ccccc1C(=O)OCc1nnc(-c2ccccc2)o1	i	-1	108	-4	101	-3.8*	?	0.0059	0.031	0.01*	?	0.011
O=C(c1cc(COc2ccc(F)cc2Cl)on1)N1CCC(OCc2cccnc2)CC1	i	19	90	16	81	nt	0.0081	0.0064	0.028	0.007	0.03*	0.01
COCCCn1c(SCC(=O)Nc2nnc(C)s2)nnc1-c1ccoc1C	i	8	102	4	93	nt	0.0073	0.005	0.034	0.0081	0.019	0.011
N#Cc1cc2c(nc1SCc1ccccc1)CCCCC2	i	-17	95	9	116	0.29	nt	nt	nt	nt	nt	nt
